{"data": "Measurements of several laboratories", "observed": "cell growth or viability", "note": "Each line is one published result; the experiments were not run side by side. pEC50: −log10 of the molar value."}
{"SMILES": "CCCCCCCCCCCCCCCCCCOc1ccc(CC(=O)OCC[N+]2(C)CCOCC2)cc1", "cell line": "NCI-H522", "method": "SRB", "tested at": "10 µM", "endpoint": "inhibition", "result": "5.79%"}
{"SMILES": "CN(C)CCNC(=O)c1ccc(-c2nc3ccc4[nH]ncc4c3c3c2CCCCC3)c(F)c1", "cell line": "EOL1", "time": "72 h", "endpoint": "GI50", "result": "0.052 µM"}
{"SMILES": "COc1ccc(C=NNC(=O)c2nc3ccccc3s2)cc1O", "cell line": "PC-3", "method": "MTT", "tested at": "100 µM", "time": "48 h", "endpoint": "cell death", "result": "25.1%"}
{"SMILES": "Cc1n[nH]c2ccc3nc(-c4ccc(C(=O)NCCN(C)C)cc4)c4c(c3c12)CCCC4", "cell line": "EOL1", "time": "72 h", "endpoint": "GI50", "result": "0.037 µM"}
{"SMILES": "CNCCC(=O)Nc1ccccc1/N=c1\\cc(-c2ccc3nc(N)oc3c2)oc2ccccc12", "cell line": "A549", "method": "CCK-8", "tested at": "1 µM", "endpoint": "inhibition", "result": "7.88%"}
{"SMILES": "CCCCCCCCCCCCCCCCCCOc1ccccc1CC(=O)OCCC[N+](C)(C)C", "cell line": "NCI-H522", "method": "SRB", "tested at": "10 µM", "endpoint": "inhibition", "result": "63.7%"}
{"SMILES": "COc1ccc2/c(=N/c3ccccc3NC(=O)CN)cc(-c3ccc4c(c3)OCCO4)oc2c1", "cell line": "A549", "method": "CCK-8", "tested at": "1 µM", "endpoint": "inhibition", "result": "0.19%"}
{"SMILES": "O=c1[nH]cc(F)c(=O)[nH]1", "cell line": "PC-3", "method": "MTT", "tested at": "100 µM", "time": "48 h", "endpoint": "cell death", "result": "10.7%"}
{"SMILES": "CCCCCCCCCCCCCCCCCCOc1cccc(CC(=O)OCC[N+]2(C)CCCC2)c1", "cell line": "NCI-H522", "method": "SRB", "tested at": "10 µM", "endpoint": "inhibition", "result": "36.6%"}
{"SMILES": "CCC/C(=C\\C1=C(OC)C(=O)c2ccccc2C1=O)C(=O)N(CC)CC", "cell line": "HUVEC", "method": "resazurin", "time": "48 h", "endpoint": "GI50", "result": "2.7 µM"}
{"SMILES": "Cc1nc(Nc2ncc(C(=O)Nc3c(C)cccc3Cl)s2)cc(N2CC[C@H](O)C2)n1", "cell line": "WSU-NHL", "method": "ATP luminescence", "tested at": "10 µM", "time": "72 h", "endpoint": "inhibition", "result": "91%"}
{"SMILES": "CCCCCCCCCCCCCCCCCCOc1ccccc1CC(=O)OCC[N+](CC)(CC)CC", "cell line": "NCI-H522", "method": "SRB", "tested at": "10 µM", "endpoint": "inhibition", "result": "89.5%"}
{"SMILES": "Cc1nc(NC(=O)N2CCC[C@H]2C(N)=O)sc1-c1ccnc(C(C)(C)C(F)(F)F)c1", "cell line": "NCI-H1048", "method": "ATP luminescence", "time": "5 days", "endpoint": "pEC50", "result": 6.21}
{"SMILES": "NCCC(=O)Nc1ccccc1/N=c1\\cc(-c2ccc3c(c2)OCCO3)oc2cc(F)ccc12", "cell line": "A549", "method": "CCK-8", "tested at": "1 µM", "endpoint": "inhibition", "result": "-8.9%"}
{"SMILES": "CN(C)CCNC(=O)c1ccc(-c2nc3ccc4[nH]ncc4c3c3c2CCCC3)c(F)c1", "cell line": "EOL1", "time": "72 h", "endpoint": "GI50", "result": "0.042 µM"}
{"SMILES": "NC(=O)C1CCCN1C(=O)Nc1ccccc1/N=c1\\cc(-c2ccc3c(c2)OCCO3)oc2cc(F)ccc12 (centres unmarked)", "cell line": "A549", "method": "CCK-8", "tested at": "1 µM", "endpoint": "inhibition", "result": "-1.31%"}
{"SMILES": "CCCCCCCCCCCCCCCCCCOc1cccc(CC(=O)OCC[N+](CC)(CC)CC)c1", "cell line": "NCI-H522", "method": "SRB", "tested at": "10 µM", "endpoint": "inhibition", "result": "61.5%"}
